Results on one molecule are retold here after ChEMBL document CHEMBL5537190, “Development of Potent and Selective Monoacylglycerol Lipase Inhibitors. SARs, Structural Analysis, and Biological Characterization” (J Med Chem, 2024).

Active and inactive are the calls of the source. The rule behind the calls is not given here. A value given as a limit tells only on which side of the number the result lay.

The target in assay [1] is T1, Monoglyceride lipase (Mus musculus) (UniProt O35678).
T1 sequence (whole entry): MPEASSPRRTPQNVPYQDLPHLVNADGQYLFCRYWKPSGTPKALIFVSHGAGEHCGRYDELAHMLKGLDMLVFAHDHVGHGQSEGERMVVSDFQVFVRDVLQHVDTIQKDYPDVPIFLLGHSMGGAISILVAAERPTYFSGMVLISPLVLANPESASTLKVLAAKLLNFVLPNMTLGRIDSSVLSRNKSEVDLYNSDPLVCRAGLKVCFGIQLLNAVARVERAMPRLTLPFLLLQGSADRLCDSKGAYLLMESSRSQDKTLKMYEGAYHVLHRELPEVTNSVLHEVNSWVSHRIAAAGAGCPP
Nature of the assay: In-vivo inhibition of ip dosed mouse MAGL assessed as increase in 2-Ag level measured after 1 hr by LC-MS/MS analysis. In kind it is functional, organism-based. As to conditions: dose 0.2-20 mg/kg. In a few lines: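 Adult male mice dosed i.p. at 0.2, 1, 5 or 20 mg/kg (n = 3/group), vehicle DMSO or PEG/Tween (4:1). Killed at 1 h; brains halved and frozen. One half for 2-AG by LC-MS, the other for MAGL assay on homogenate. t-test against vehicle; two-way ANOVA with Bonferroni post-test.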

Assay [2] concerns the target Kappa-type opioid receptor (Homo sapiens) (UniProt P41145). Nature of the assay: Agonist activity at human KOP at 10 uM relative to control. In kind it is functional. Conditions: filed as agonist.
The next assay concerns the target Cannabinoid receptor 2 (Homo sapiens, UniProt P34972). Nature of the assay: Agonist activity at human CB2 receptor at 10 uM by TR-FRET assay. In kind it is functional. For orientation: In TR-FRET formats the signal depends on donor and acceptor labels being close together.
Assay [3] concerns the target T1, Monoglyceride lipase (Mus musculus). Nature of the assay: In-vivo inhibition of mouse MAGL assessed as decrease in arachidonic acid level in brain at 5 mg/kg, ip measured after 1 hr by LC-MS/MS analysis. It is filed as functional, organism-based. Put shortly: (§1)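 Adult male mice received 5 mg/kg i.p. (n = 3/group), DMSO vehicle. Killed at 1 h. Half-brains used for lipid analysis by LC-MS; the other half homogenised for MAGL activity assay. Compared with vehicle by two-tailed t-test.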

For assay [4] the target is unchanged. Nature of the assay: In-vivo inhibition of mouse MAGL assessed as effect on oleic level in brain at 5 mg/kg, ip measured after 1 hr by LC-MS/MS analysis. In kind it is functional, organism-based. In a few lines: as §1
The target in assay [5] is T2, Monoglyceride lipase (Rattus norvegicus) (UniProt Q8R431).
T2 sequence (whole entry): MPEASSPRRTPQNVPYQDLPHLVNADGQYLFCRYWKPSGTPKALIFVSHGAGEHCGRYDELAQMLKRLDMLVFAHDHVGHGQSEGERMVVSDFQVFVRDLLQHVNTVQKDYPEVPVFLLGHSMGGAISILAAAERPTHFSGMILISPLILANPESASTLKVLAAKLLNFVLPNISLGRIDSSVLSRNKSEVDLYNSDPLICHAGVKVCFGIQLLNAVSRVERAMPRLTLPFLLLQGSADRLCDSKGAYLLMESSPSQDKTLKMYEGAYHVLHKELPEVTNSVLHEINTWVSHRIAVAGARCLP
The experiment in a line: Inhibition of wild type rat MAGL expressed in human HeLa cells. It is filed as cell-based. As to conditions: time 10.0 min, TDE = time-dependent effect. In a few lines: (§2)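 Homogenates of HeLa cells overexpressing wild-type rat MAGL, in 50 mM Tris-HCl pH 8.0 with 0.5 mg/mL fatty-acid-free BSA, 37 °C; 2-OG substrate 10 µM final, oleic acid by LC/MS. Time course: preincubation for varied times, then 30 min with substrate. Dilution: enzyme concentrated 100-fold, preincubated 20 min with 10× IC50-equivalent compound or 1% DMSO, diluted 100-fold into substrate buffer, product followed over 60 min (n = 3).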

Assay [6] concerns the target T1, Monoglyceride lipase (Mus musculus). The experiment in a line: In-vivo inhibition of mouse MAGL assessed as effect on AEA level in brain at 5 mg/kg, ip measured after 1 hr by LC-MS/MS analysis. It is filed as functional, organism-based. In a few lines:
as §1

Assay [7] shares this target. Nature of the assay: In-vivo inhibition of MAGL activity in brain of mouse at 5 mg/kg, ip measured after 1 hrs by LC-MS analysis. In kind it is functional, organism-based. Put shortly:
as §1

For assay [8] the target is unchanged. Nature of the assay: In-vivo inhibition of mouse MAGL assessed as effect on stearic level in brain at 5 mg/kg, ip measured after 1 hr by LC-MS/MS analysis. It is filed as functional, organism-based. Put shortly: as §1
In assay [9] the target is Cannabinoid receptor 1 (Homo sapiens) (UniProt P21554). The experiment in a line: Agonist activity at CB1 receptor (unknown origin) at 10 uM. In kind it is functional.
The target in assay [10] is T3, Lysophosphatidylserine lipase ABHD12 (Mus musculus) (UniProt Q99LR1).
T3 sequence (whole entry): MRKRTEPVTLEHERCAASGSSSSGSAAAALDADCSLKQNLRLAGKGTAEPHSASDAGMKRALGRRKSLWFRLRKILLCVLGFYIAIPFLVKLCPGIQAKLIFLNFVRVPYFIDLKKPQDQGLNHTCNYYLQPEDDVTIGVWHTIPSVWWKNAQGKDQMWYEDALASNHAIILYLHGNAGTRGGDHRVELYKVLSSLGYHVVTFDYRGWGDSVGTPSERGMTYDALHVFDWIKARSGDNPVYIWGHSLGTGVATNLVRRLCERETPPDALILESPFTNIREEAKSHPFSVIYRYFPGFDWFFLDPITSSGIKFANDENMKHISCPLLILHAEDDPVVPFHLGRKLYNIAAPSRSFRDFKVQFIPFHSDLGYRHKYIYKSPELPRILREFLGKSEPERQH
The experiment in a line: Binding affinity to mouse brain ABHD12 at 0.1 to 1 uM incubated for 30 mins in presence of g MB064 by ABPP assay. It is filed as tissue-based. As to conditions: dose 0.1-1 µM. In a few lines:
(§3)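 Male C57Bl/6J mouse brain (27 weeks) homogenised; membrane and cytosol fractions separated and diluted to 2.0 mg/mL. Samples incubated with compound (0.1 or 1 µM final) or 2.5% DMSO for 30 min at RT. Probes MB064 and FP-Bodipy (100 nM each) added for 10 min. SDS-PAGE with in-gel fluorescence; Coomassie staining as loading control.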

Assay [11] has as its target Acyl-protein thioesterase 2 (Mus musculus) (UniProt Q9WTL7). The experiment in a line: Binding affinity to mouse brain LYPLA2 at 0.1 to 1 uM incubated for 30 mins in presence of MB064 by ABPP assay. It is filed as tissue-based. Conditions: dose 0.1-1 µM. Put shortly: as §3
Assay [12] concerns the target T1, Monoglyceride lipase (Mus musculus). The experiment in a line: In-vivo inhibition of mouse MAGL assessed as effect on OEA level in brain at 5 mg/kg, ip measured after 1 hr by LC-MS/MS analysis. It is filed as functional, organism-based. Put shortly: as §1
The target in assay [13] is T4, Monoacylglycerol lipase ABHD6 (Mus musculus) (UniProt Q8R2Y0).
T4 sequence (whole entry): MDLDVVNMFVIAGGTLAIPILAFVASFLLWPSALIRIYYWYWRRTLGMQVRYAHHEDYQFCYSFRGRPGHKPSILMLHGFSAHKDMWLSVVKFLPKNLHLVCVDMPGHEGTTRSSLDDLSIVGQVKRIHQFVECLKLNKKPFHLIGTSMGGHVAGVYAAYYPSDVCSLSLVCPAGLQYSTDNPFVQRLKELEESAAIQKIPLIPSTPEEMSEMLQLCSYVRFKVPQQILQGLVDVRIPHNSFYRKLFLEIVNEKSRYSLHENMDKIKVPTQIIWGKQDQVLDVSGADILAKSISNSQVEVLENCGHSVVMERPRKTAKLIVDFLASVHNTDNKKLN
Nature of the assay: Binding affinity to mouse brain ABHD6 at 0.1 to 1 uM incubated for 30 mins in presence of MB064 by ABPP assay. In kind it is tissue-based. As to conditions: dose 0.1-1 µM. In a few lines:
as §3

The target in assay [14] is T1, Monoglyceride lipase (Mus musculus). The experiment in a line: In-vivo inhibition of mouse MAGL assessed as fold increase in 2-AG content in brain at 5 mg/kg, ip measured after 1 hr by LC-MS/MS analysis. It is filed as functional, organism-based. In a few lines: as §1
Assay [15] addresses T2, Monoglyceride lipase (Rattus norvegicus). The experiment in a line: Irreversible inhibition of rat MAGL expressed in human HeLa cells incubated for 60 mins. It is filed as cell-based. Put shortly: as §2
Assay [16] addresses T1, Monoglyceride lipase (Mus musculus). The experiment in a line: In-vivo inhibition of mouse MAGL assessed as effect on docosahexaenoic level in brain at 5 mg/kg, ip measured after 1 hr by LC-MS/MS analysis. In kind it is functional, organism-based. In a few lines:
as §1

The target is the same in assay [17]. Nature of the assay: In-vivo inhibition of mouse MAGL assessed as effect on PEA level in brain at 5 mg/kg, ip measured after 1 hr by LC-MS/MS analysis. In kind it is functional, organism-based. Put shortly:
as §1

Assay [18] shares this target. Nature of the assay: In-vivo inhibition of mouse MAGL assessed as effect on palmitic level in brain at 5 mg/kg, ip measured after 1 hr by LC-MS/MS analysis. It is filed as functional, organism-based. Put shortly: as §1

Sequence of Cannabinoid receptor 1 (Homo sapiens) (P21554 whole entry): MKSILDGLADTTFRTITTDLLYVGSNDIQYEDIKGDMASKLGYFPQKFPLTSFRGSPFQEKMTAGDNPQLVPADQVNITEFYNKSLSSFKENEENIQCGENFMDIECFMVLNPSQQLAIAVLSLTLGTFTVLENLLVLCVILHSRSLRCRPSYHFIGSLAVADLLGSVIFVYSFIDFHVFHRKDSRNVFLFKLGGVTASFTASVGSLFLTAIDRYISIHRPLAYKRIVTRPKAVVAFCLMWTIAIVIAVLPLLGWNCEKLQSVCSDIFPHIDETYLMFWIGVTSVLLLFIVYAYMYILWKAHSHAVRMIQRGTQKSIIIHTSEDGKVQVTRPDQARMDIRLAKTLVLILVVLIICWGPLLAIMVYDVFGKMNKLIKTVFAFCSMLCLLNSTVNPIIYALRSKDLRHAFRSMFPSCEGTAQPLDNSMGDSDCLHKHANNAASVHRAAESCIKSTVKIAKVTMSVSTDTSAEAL
Sequence of Acyl-protein thioesterase 2 (Mus musculus) (Q9WTL7 whole entry): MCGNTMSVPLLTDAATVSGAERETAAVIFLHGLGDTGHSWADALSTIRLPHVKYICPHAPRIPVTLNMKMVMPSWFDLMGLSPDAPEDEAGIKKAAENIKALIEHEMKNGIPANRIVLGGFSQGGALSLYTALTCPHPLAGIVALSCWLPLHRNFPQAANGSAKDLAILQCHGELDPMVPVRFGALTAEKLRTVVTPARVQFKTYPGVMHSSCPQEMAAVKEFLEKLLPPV
Sequence of Kappa-type opioid receptor (Homo sapiens) (P41145 whole entry): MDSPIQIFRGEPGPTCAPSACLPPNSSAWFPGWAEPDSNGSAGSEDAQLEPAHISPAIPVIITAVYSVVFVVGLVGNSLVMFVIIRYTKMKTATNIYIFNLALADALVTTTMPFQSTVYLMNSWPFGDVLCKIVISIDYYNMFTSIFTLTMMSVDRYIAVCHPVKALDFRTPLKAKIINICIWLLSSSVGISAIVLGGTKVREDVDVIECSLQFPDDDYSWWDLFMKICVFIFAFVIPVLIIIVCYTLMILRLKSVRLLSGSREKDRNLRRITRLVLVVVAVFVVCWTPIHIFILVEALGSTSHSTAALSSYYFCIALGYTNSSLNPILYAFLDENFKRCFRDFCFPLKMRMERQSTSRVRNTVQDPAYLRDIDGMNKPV
Sequence of Cannabinoid receptor 2 (P34972 whole entry): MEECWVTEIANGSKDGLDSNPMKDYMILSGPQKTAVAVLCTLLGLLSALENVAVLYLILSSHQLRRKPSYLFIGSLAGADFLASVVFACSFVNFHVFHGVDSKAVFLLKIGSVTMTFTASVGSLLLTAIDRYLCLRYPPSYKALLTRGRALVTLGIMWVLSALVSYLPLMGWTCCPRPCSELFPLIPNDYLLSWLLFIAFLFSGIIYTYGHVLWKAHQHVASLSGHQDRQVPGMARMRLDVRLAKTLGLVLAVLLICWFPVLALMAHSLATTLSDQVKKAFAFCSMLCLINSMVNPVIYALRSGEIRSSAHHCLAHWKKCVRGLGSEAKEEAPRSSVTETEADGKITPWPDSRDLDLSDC

Turning to `O=C1[C@H](c2ccc(F)cc2)[C@@H](c2ccc3c(c2)OCO3)N1C1CCN(C(=O)n2nnc3ccccc32)CC1` (racemic), the inhibition (commonly the share of the control response that was lost under treatment) in assay [1] is “Dose-Dependent Effect”; in assay [5], “Tde”; in assay [6], “Dose-Dependent Effect”; in [7], 50%; in assay [12] it was “Dose-Dependent Effect”; in assay [17], “Dose-Dependent Effect”. Besides, in assay [2], the Activity was found to be 73%. The result (on Cannabinoid receptor 2; in assay [9]) was inactive. Also, the inhibition result in assay [3], in [4], in assay [8], in assay [15], in [16] and in [18] was “Active” in each case. The result in [10], in [11] and in assay [13] was Active. Also, the fold change (FC) in assay [14] was more than 40.
